Reference: ChEMBL document CHEMBL2021824, “Structural modifications modulate stability of glutathione-activated arylated diazeniumdiolate prodrugs” (Bioorg Med Chem, 2012)
Active and inactive are the calls of the source. No cut-off for these calls is given here.

Key:
NCI-H1703 [1] = test: Induction of apoptosis in human NCI-H1703 cells assessed as PARP cleavage at 1 uM after 4 hrs by Western blotting analysis; type: functional, cell-based
Procedure, shortened: (§1)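 H1703 lung adenocarcinoma cells exposed to 1 μM compound for 4 h. Western blots probed for phospho-SAPK/JNK, phospho-c-jun, ATF3, PARP (full-length and 89-kDa cleaved fragment) and cleaved effector caspases 3 and 7.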

NCI-H1703 [2] = test: Induction of apoptosis in human NCI-H1703 cells assessed as cleaved of caspase 3 level at 1 uM after 4 hrs by Western blotting analysis; type: functional, cell-based; procedure, shortened: as §1
NCI-H1703 [3] = test: Antitumor activity against human NCI-H1703 cells xenografted in athymic NCr-nu/nu mouse at 20 umol/kg, ip 5 times a week for 4-weeks relative to control; type: functional, organism-based
Procedure, shortened: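 H1703 cells implanted in the flank of 7-week-old female athymic NCr-nu/nu mice. Dosing started once tumors reached 2 × 2 × 2 mm3 (typically four weeks). Compound was given as Pluronic P123 micelles at 20 μmol/kg ip, five times a week for four weeks. Vehicle controls received 2.25% Pluronic P123 in PBS. Tumors measured by caliper and body weights tracked. Welch-corrected t-test.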

[4] = Prodrug activation assessed as GSH-induced nitric oxide production per mol of the compound by chemiluminescence assay; type: physicochemical
Procedure, shortened: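 Phosphate buffer, pH 7.4, containing 4 mM GSH at 37 °C was sparged with inert gas until the detector response was steady. The prodrug was then injected and NO release followed over time. The release curve was integrated to give mol NO per mol compound, reported as mean (SE).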

NCI-H1703 [5] = test: Metabolic stability in human NCI-H1703 cells assessed as formation of arylated GSH at 5 uM after 30 mins by LC/MS analysis; type: ADME, cell-based; conditions: nci-h1703, 0.5 h
Procedure, shortened: (§2)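 H1703 cells plated in flasks and incubated overnight at 37 °C, then treated with 5 μM compound for 5, 30 or 60 min. Cells lysed by scraping in 10 mM HCl with freeze-thaw cycles, then deproteinized with 5-sulfosalicylic acid and centrifuged. Supernatant analyzed by LC/MS with positive APCI on a C18 column using a water/acetonitrile/0.1% formic acid gradient. Extracted ion chromatograms tracked parent and arylated GSH.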

[6] = Half life of the compound in GSH-containing buffer; type: physicochemical
Procedure, shortened: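 Loss of the diazeniumdiolate chromophore followed by UV-visible spectrophotometry at 37 °C. Absorbance was tracked at each compound's λmax. kobs came from a first-order exponential fit and half-life was derived from it. Mean (SE).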

[7] = Induction of SAPK/JNK-mediated ATF3 upregulation in human H1703 cells at 1 uM after 4 hrs by Western blotting analysis; type: cell-based; procedure, shortened: as §1
H1703 [8] = test: Induction of SAPK/JNK phosphorylation in human H1703 cells at 1 uM after 4 hrs by Western blotting analysis; type: cell-based; procedure, shortened: as §1
NCI-H1703 [9] = test: Induction of apoptosis in human NCI-H1703 cells assessed as cleaved of caspase 7 level at 1 uM after 4 hrs by Western blotting analysis; type: functional, cell-based; procedure, shortened: as §1
NCI-H1703 [10] = test: Antiproliferative activity against human NCI-H1703 cells after 48 hrs by MTT assay; type: functional, cell-based; conditions: NCI-H1703, 48 h
NCI-H1703 [11] = test: Metabolic stability in human NCI-H1703 cells assessed as formation of arylated GSH at 5 uM after 5 mins by LC/MS analysis; type: ADME, cell-based; conditions: nci-h1703, 5 min; procedure, shortened: as §2
H1703 [12] = test: Induction of SAPK/JNK-mediated c-jun phosphorylation in human H1703 cells at 1 uM after 4 hrs by Western blotting analysis; type: cell-based; procedure, shortened: as §1
NCI-H1703 [13] = test: Metabolic stability in human NCI-H1703 cells assessed as formation of arylated GSH at 5 uM after 60 mins by LC/MS analysis; type: ADME, cell-based; conditions: nci-h1703, 1 h; procedure, shortened: as §2

NO yield [4] [mol/mol]	t1/2 [6] [min]	IC50 (NCI-H1703 [10]) [nM]	SMILES	also measured
2.04	33.6	550	CCOC(=O)N1CCN(/[N+]([O-])=N/Oc2ccc([N+](=O)[O-])cc2C#N)CC1	Activity (NCI-H1703 [1]): Active; Activity (NCI-H1703 [2]): Active; Activity (NCI-H1703 [3]): Active; Stability (NCI-H1703 [5]): Stable; Activity [7]: Active; Activity (H1703 [8]): Active; Activity (NCI-H1703 [9]): Active; Stability (NCI-H1703 [11]): Stable; Activity (H1703 [12]): Active; Stability (NCI-H1703 [13]): Unstable
2.01	66	2620	CCOC(=O)N1CCCN(/[N+]([O-])=N/Oc2ccc([N+](=O)[O-])cc2C#N)CC1	–
–	918	> 20000	CCOC(=O)N1CCN(/[N+]([O-])=N/Oc2ccc(C#N)cc2C#N)CC1	–
2.02	22.1	730	CCOC(=O)N1CCN(/[N+]([O-])=N/Oc2ccc(C#N)cc2[N+](=O)[O-])CC1	–
1.96	42.6	680	CCOC(=O)N1CCCN(/[N+]([O-])=N/Oc2ccc(C#N)cc2[N+](=O)[O-])CC1	–

SMILES	NO yield [4] [mol/mol]	t1/2 [6] [min]	IC50 (NCI-H1703 [10]) [nM]	also measured
CCOC(=O)N1CCCN(/[N+]([O-])=N/Oc2ccc([N+](=O)[O-])cc2[N+](=O)[O-])CC1	2	–	–	–
CCOC(=O)N1CCN(/[N+]([O-])=N/Oc2ccc([N+](=O)[O-])cc2[N+](=O)[O-])CC1	1.96	–	1080	–
